Results taken from ChEMBL document CHEMBL1141391 (J Med Chem, 2007).

Legend:
[1] = system: 1A9/ptx-10; assay: Relative resistance, IC50 for 1A9-PTX10 F-beta-270V mutant/IC50 for 1A9; format: functional, Homo sapiens
[2] = system: PC-3; assay: Cytotoxicity against PC3 cell line by MTT assay; format: cell-based; details: Homo sapiens
[3] = target: Tubulin (Homo sapiens) (UniProt P68371+Q9H4B7+P0DPH7+P68366+Q13509+Q71U36+P04350+Q3ZCM7+P07437+P68363+Q9BQE3+Q6PEY2+Q13885+Q9BVA1+Q9BUF5); assay: Induction of GTP-tubulin polymerization; format: protein-complex assay
Method in brief: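 ED50 for induction of tubulin assembly, read by light scattering at 350 nm or by fluorescence in a 96-well format. GTP-tubulin was used unless otherwise stated. Some samples were run with GDP-tubulin and normalized to the GTP-tubulin scale. Some values are single determinations.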

[4] = system: 1A9/ptx-10; assay: Inhibition of growth in paclitaxel resistant 1A9-PTX10 F-beta-270V mutant cell line after 72 hrs by SRB assay; format: functional, cell-based; details: Homo sapiens, 1A9/ptx-10, 72 h
[5] = system: 1A9; assay: Relative resistance, IC50 for 1A9-A8 A8 T-beta-274I mutant/IC50 for 1A9; format: functional, Homo sapiens
[6] = Inhibition of growth in epothilone A resistant 1A9-A8 T-beta-274I mutant cell line after 72 hrs by SRB assay; format: functional, cell-based; details: Homo sapiens, 1A9, 72 h
[7] = system: 1A9; assay: Inhibition of growth in 1A9 cell line after 72 hrs; format: functional, cell-based; details: Homo sapiens, 1A9, 72 h
[8] = system: A2780; assay: Cytotoxicity against A2780 cell line; format: cell-based; details: Homo sapiens

In the case of `CC(=O)O[C@H]1C(=O)[C@]2(C)C(O)C[C@H]3OC[C@]34OC(=O)/C=C\Cc3ccccc3[C@H](NC(=O)c3ccccc3)[C@@H](O)C(=O)O[C@H]3C[C@@](O)([C@@H](OC(=O)c5ccccc5)[C@H]42)C(C)(C)C1=C3C` (stereo not given in full), the “Ratio IC50” value [1] is reported as 1.8, the IC50 [2] is reported as 2.5 nM and the ED50 [3] is reported as 300 nM. The IC50 [4] was 0.13 nM, the “Ratio IC50” value [5] was 0.84 and the IC50 [6] was 0.27 nM. For the same compound, the IC50 [7] was 0.32 nM and the IC50 [8] was 0.3 nM.

In the case of `CC(=O)O[C@H]1C(=O)[C@@]2(C)[C@@H]3[C@H](OC(=O)c4ccccc4)[C@]4(O)C[C@H](OC(=O)[C@H](O)[C@@H](NC(=O)c5ccccc5)c5ccccc5OCCCC(=O)O[C@]35CO[C@@H]5C[C@@H]2O)C(C)=C1C4(C)C`, the “Ratio IC50” value [1] is reported as 1.8, the IC50 [2] is reported as 50 nM and the ED50 [3] is reported as 830 nM. For the same compound, the IC50 [4] was 35.9 nM, the “Ratio IC50” value [5] was 3.5 and the IC50 [6] was 66.5 nM. It also gave an IC50 [7] of 18.9 nM and an IC50 [8] of 18.5 nM.

In the case of `C=CCCC(=O)O[C@@]12CO[C@@H]1C[C@H](O)[C@@]1(C)C(=O)[C@H](OC(C)=O)C3=C(C)[C@@H](OC(=O)[C@H](O)[C@@H](NC(=O)c4ccccc4)c4ccccc4OCC=C)C[C@@](O)([C@@H](OC(=O)c4ccccc4)[C@H]21)C3(C)C`, the “Ratio IC50” value [1] is reported as 18, the IC50 [2] is reported as 128 nM and the ED50 [3] is reported as 420 nM. The IC50 [4] was 65 nM, the “Ratio IC50” value [5] was 82 and the IC50 [6] was 148 nM. For the same compound, the IC50 [7] was 1.8 nM and the IC50 [8] was 770 nM.

In the case of `CC(=O)O[C@H]1C(=O)[C@@]2(C)[C@@H]3[C@H](OC(=O)c4ccccc4)[C@]4(O)C[C@H](OC(=O)[C@H](O)[C@@H](NC(=O)c5ccccc5)c5ccccc5OCC/C=C/C(=O)O[C@]35CO[C@@H]5C[C@@H]2O)C(C)=C1C4(C)C`, the “Ratio IC50” value [1] is reported as 9.2, the IC50 [2] is reported as 16 nM and the ED50 [3] is reported as 670 nM. The IC50 [4] was 157 nM, the “Ratio IC50” value [5] was 3.8 and the IC50 [6] was 46.4 nM. The IC50 [7] was 12.2 nM and the IC50 [8] was 20 nM.

For `CC(=O)O[C@H]1C(=O)[C@@]2(C)[C@@H]3[C@H](OC(=O)c4ccccc4)[C@]4(O)C[C@H](OC(=O)[C@H](O)[C@@H](NC(=O)c5ccccc5)c5cccc(c5)OC/C=C/CCC(=O)O[C@]35CO[C@@H]5C[C@@H]2O)C(C)=C1C4(C)C`, the “Ratio IC50” value [1] was 6.3, the IC50 [4] was 196 nM and the “Ratio IC50” value [5] was >12. For the same compound, the IC50 [6] was > 300 nM, the IC50 [7] was 24.6 nM and the IC50 [8] was 650 nM.

`CC(=O)O[C@H]1C(=O)[C@@]2(C)[C@H]([C@H](OC(=O)c3ccccc3)[C@]3(O)C[C@H](OC(=O)[C@H](O)[C@@H](NC(=O)c4ccccc4)c4ccccc4)C(C)=C1C3(C)C)[C@]1(OC(C)=O)CO[C@@H]1C[C@@H]2O` [PACLITAXEL] showed an IC50 [2] of 5 nM, an ED50 [3] of 500 nM and an IC50 [4] of 157 nM. For the same compound, the IC50 [6] was 21.5 nM and the IC50 [7] was 4.8 nM.

`CC(=O)O[C@H]1C(=O)[C@@]2(C)[C@@H]3[C@H](OC(=O)c4ccccc4)[C@]4(O)C[C@H](OC(=O)[C@H](O)[C@@H](NC(=O)c5ccccc5)c5cccc(c5)OC/C=C\C(=O)O[C@]35CO[C@@H]5C[C@@H]2O)C(C)=C1C4(C)C` gave an IC50 [2] of 580 nM, an ED50 [3] of 4600 nM and an IC50 [8] of 6300 nM.

Work on `C=CCCCC(=O)O[C@@]12CO[C@@H]1C[C@H](O)[C@@]1(C)C(=O)[C@H](OC(C)=O)C3=C(C)[C@@H](OC(=O)[C@H](O)[C@@H](NC(=O)c4ccccc4)c4cccc(OCC=C)c4)C[C@@](O)([C@@H](OC(=O)c4ccccc4)[C@H]21)C3(C)C` yielded an IC50 [2] of 4600 nM, an ED50 [3] of 2200 nM and an IC50 [8] of 7400 nM.

In the case of `C=CCOc1cccc([C@H](NC(=O)c2ccccc2)[C@@H](O)C(=O)O[C@H]2C[C@@]3(O)[C@@H](OC(=O)c4ccccc4)[C@@H]4[C@]5(OC(=O)C=C)CO[C@@H]5C[C@H](O)[C@@]4(C)C(=O)[C@H](OC(C)=O)C(=C2C)C3(C)C)c1`, the IC50 [2] is reported as 550 nM, the ED50 [3] is reported as 1000 nM and the IC50 [8] is reported as 1900 nM.

Compound `CC(=O)O[C@H]1C(=O)[C@@]2(C)[C@@H]3[C@H](OC(=O)c4ccccc4)[C@]4(O)C[C@H](OC(=O)[C@H](O)[C@@H](NC(=O)OC(C)(C)C)c5ccccc5CCCC(=O)O[C@]35CO[C@@H]5C[C@@H]2O)C(C)=C1C4(C)C` has an IC50 [2] of 1.5 nM, an ED50 [3] of 180 nM and an IC50 [8] of 0.65 nM.
